Data from PubChem BioAssay AID652185 (Vanderbilt Specialized Chemistry Center, 2013).
Active and inactive are the calls of the source. How the calls were made is not given here.

Target: Metabotropic glutamate receptor 2 (Rattus norvegicus) (UniProt P31421)
Assay: mGlu2 glutamate EC50 shift by compounds – cell-based, HEK293A, Galpha15, calcium mobilization, selectivity assay for mGlu5 silent allosteric modulators, profiling panel (AID 652185)
Conditions: HEK293A rmGlu2+Galpha15, Fluo4 calcium mobilization, glutamate CRC
In short: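 Test system: rat mGlu2 plus Galpha15 in HEK293A cells. Medium: HEPES-buffered HBSS with probenecid, pH 7.4. Also added: glutamate, 10 nM–1 mM, 9 concentrations. Doses: single compound dose of 10 µM, 1% DMSO final. Incubation: 60 min 37 °C dye load, compound 60 s pre-glutamate. Detection: Fluo4-AM (1 µM) calcium-dependent fluorescence.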

Sequence of Metabotropic glutamate receptor 2 (Rattus norvegicus) (P31421 whole entry, looked up): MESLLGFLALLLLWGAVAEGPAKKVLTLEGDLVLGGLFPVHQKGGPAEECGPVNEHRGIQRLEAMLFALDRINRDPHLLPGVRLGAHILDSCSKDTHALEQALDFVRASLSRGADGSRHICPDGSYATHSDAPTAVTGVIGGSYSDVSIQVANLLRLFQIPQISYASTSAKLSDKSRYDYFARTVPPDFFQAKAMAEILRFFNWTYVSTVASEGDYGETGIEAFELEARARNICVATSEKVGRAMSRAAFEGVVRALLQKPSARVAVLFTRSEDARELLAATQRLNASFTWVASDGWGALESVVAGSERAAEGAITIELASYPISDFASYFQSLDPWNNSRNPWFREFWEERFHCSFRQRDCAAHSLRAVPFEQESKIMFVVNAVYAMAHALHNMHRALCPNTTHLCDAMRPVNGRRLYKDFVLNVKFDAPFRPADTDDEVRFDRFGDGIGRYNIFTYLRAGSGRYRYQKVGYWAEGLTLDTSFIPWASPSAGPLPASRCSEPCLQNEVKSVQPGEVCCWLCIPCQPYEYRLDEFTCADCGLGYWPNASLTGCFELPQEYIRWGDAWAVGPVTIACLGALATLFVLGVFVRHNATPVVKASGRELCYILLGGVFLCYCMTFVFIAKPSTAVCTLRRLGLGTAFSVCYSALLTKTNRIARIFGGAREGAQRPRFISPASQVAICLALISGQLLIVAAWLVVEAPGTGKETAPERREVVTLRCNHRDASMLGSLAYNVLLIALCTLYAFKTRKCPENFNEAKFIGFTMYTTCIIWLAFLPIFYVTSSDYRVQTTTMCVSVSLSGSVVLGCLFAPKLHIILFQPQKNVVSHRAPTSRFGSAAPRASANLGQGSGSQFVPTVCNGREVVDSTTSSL

With `O=C(c1ccc(C#Cc2cccc(F)c2)cn1)N1CC2CC2C1` (stereo unspecified) the “glutamate EC50 in presence of 10 uM compound (no shift = inactive)” value was “inactive”.
